pIC50: −log10 of the molar value. Calls of active or inactive are those of the source. The rule behind the calls is not given here.
Columns and labels:
NCI-H460 = test: Antiproliferative activity against human H460 cells after 72 hrs by MTT assay; type: functional; settings: NCI-H460, 72 h
Method in brief: (§1)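 Adherent monolayers grown in DMEM with 10% FBS, 2 mM L-glutamine, penicillin and streptomycin at 37 °C, 5% CO2. Cells seeded on day 0, then given five 10-fold dilutions (10^-8 to 10^-4 mol/L), DMSO at most 0.25%, for 72 h. MTT read at 570 nm. GI50 from linear regression of percentage growth around 50%. Quadruplicate points; mean of three experiments.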

SW-620 [1] = test: Antiproliferative activity against human SW620 cells after 72 hrs by MTT assay; type: functional; settings: SW-620, 72 h; method in brief: as §1
MCF7 = test: Antiproliferative activity against human MCF7 cells after 72 hrs by MTT assay; type: functional; settings: MCF7, 72 h; method in brief: as §1
MIA PaCa-2 = test: Antiproliferative activity against human MIAPaCa2 cells after 72 hrs by MTT assay; type: functional; settings: MIA PaCa-2, 72 h; method in brief: as §1
HeLa = test: Antiproliferative activity against human HeLa cells after 72 hrs by MTT assay; type: functional; method in brief: as §1
Bacillus subtilis = test: Antibacterial activity against Bacillus subtilis after 70 mins; type: functional, organism-based
Escherichia coli [2] = test: Antibacterial activity against Escherichia coli assessed as growth inhibition at 10^-4 M after 105 mins; type: functional; settings: 1.75 h, read-out: GI
Method in brief: (§2)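 E. coli grown in LB at 37 °C with shaking to OD600 ≈0.1. Culture split into untreated control and four treated aliquots at 10^-4, 10^-5, 10^-6 and 10^-7 M. Grown 105 min (about three mass doublings) at 37 °C. Dilutions in phosphate buffer plated on LB, incubated overnight at 37 °C, CFU counted. % growth inhibition and GI50 derived as for tumour cells. Quadruplicate, at least two experiments.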

SW-620 [3] = test: Cell cycle arrest in human SW620 cells assessed as G1 phase delay at 5 uM after 24 to 48 hrs using propidium iodide staining by flow cytometry; type: functional, cell-based
Method in brief: (§3)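 2×10^5 SW 620 cells per well were treated 24 h after seeding, for 24 or 48 h. Attached and floating cells were pooled, fixed in 70% ethanol, then stained with 1 µg/ml PI plus RNase A. 20000 events were acquired by flow cytometry. Phase percentages came from DNA histograms; subG1 is given as a percentage of all counts.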

SW-620 [4] = test: Cell cycle arrest in human SW620 cells assessed as G1 phase delay at 10 uM after 24 to 48 hrs using propidium iodide staining by flow cytometry; type: functional, cell-based; method in brief: as §3
SW-620 [5] = test: Cell cycle arrest in human SW620 cells assessed as S phase reduction at 5 uM after 24 to 48 hrs using propidium iodide staining by flow cytometry; type: functional, cell-based; method in brief: as §3
SW-620 [6] = test: Cell cycle arrest in human SW620 cells assessed as S phase reduction at 10 uM after 24 to 48 hrs using propidium iodide staining by flow cytometry; type: functional, cell-based; method in brief: as §3
SW-620 [7] = test: Cell cycle arrest in human SW620 cells assessed as accumulation in subG1 phase at 10 uM after 24 to 48 hrs using propidium iodide staining by flow cytometry; type: functional, cell-based; method in brief: as §3
SW-620 [8] = test: Induction of apoptosis in human SW620 cells assessed as viable cells at 5 uM after 48 hrs using annexin-V/conjugated 7-AAD double staining by flow cytometry (reference value: 95.95%); type: functional; settings: SW-620, 48 h, read-out: Activity
SW-620 [9] = test: Induction of apoptosis in human SW620 cells assessed as early apoptotic cells at 5 uM after 48 hrs using annexin-V/conjugated 7-AAD double staining by flow cytometry (reference value: 2.58%); type: functional
SW-620 [10] = test: Induction of apoptosis in human SW620 cells assessed as late apoptotic cells at 5 uM after 48 hrs using annexin-V/conjugated 7-AAD double staining by flow cytometry (reference value: 1.33%); type: functional
SW-620 [11] = test: Induction of apoptosis in human SW620 cells assessed as necrotic cells at 5 uM after 48 hrs using annexin-V/conjugated 7-AAD double staining by flow cytometry (reference value: 0.14%); type: functional
SW-620 [12] = test: Induction of apoptosis in human SW620 cells assessed as viable cells at 10 uM after 48 hrs using annexin-V/conjugated 7-AAD double staining by flow cytometry (reference value: 95.95%); type: functional; settings: SW-620, 48 h, read-out: Activity
SW-620 [13] = test: Induction of apoptosis in human SW620 cells assessed as early apoptotic cells at 10 uM after 48 hrs using annexin-V/conjugated 7-AAD double staining by flow cytometry (reference value: 2.58%); type: functional
SW-620 [14] = test: Induction of apoptosis in human SW620 cells assessed as late apoptotic cells at 10 uM after 48 hrs using annexin-V/conjugated 7-AAD double staining by flow cytometry (reference value: 1.33%); type: functional
SW-620 [15] = test: Induction of apoptosis in human SW620 cells assessed as necrotic cells at 10 uM after 48 hrs using annexin-V/conjugated 7-AAD double staining by flow cytometry (reference value: 0.14%); type: functional
HCT-116 = test: Antiproliferative activity against human HCT116 cells after 72 hrs by MTT assay; type: functional; settings: HCT-116, 72 h; method in brief: as §1
MOLT-4 = test: Antiproliferative activity against human MOLT4 cells after 72 hrs by MTT assay; type: functional; settings: MOLT-4, 72 h
Method in brief: as §1, with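 “MOLT-4” for “Adherent monolayers”, “suspension in RPMI” for “DMEM”, “Treated with” for “Cells seeded on day 0, then given”, “by” for “from”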

Escherichia coli [16] = test: Antibacterial activity against Escherichia coli after 105 mins; type: functional; settings: 1.75 h; method in brief: as §2

| SMILES | GI50 (NCI-H460) | GI50 (SW-620 [1]) | GI50 (MCF7) | GI50 (MIA PaCa-2) | GI50 (HeLa) | pIC50 (Bacillus subtilis) | inhibition of growth at 100 µM (Escherichia coli [2]) | also measured |
| --- | --- | --- | --- | --- | --- | --- | --- | --- |
| C1COCCOCCN(CCC23CC4CC(CC(C4)C2)C3)CCOCCOCCO1 | 15 µM | 9 µM | 8 µM | 12 µM | 16 µM | 4.60 | – | – |
| C1COCC23CC4CC(C2)CC(COCCOCC25CC6CC(CC(CO1)(C6)O2)C5)(C4)O3 | 4 µM | 3 µM | 13 µM | 2 µM | 17 µM | 2.80 | < 15% | – |
| C1COCCN(CC23CC4CC(CC(C4)C2)C3)CCOCCOCCN(CC23CC4CC(CC(C4)C2)C3)CCO1 | 18 µM | 19 µM | 21 µM | – | – | 4.60 | < 15% | – |
| C1COCCN(CCC23CC4CC(CC(C4)C2)C3)CCOCCOCCN(CCC23CC4CC(CC(C4)C2)C3)CCO1 | 4 µM | 2.6 µM | 4 µM | 1.7 µM | 2.3 µM | 3.60 | < 15% | Activity (SW-620 [3]): Active; Activity (SW-620 [4]): Active; Activity (SW-620 [5]): Active; Activity (SW-620 [6]): Active; Activity (SW-620 [7]): Active; viability at 5 µM (SW-620 [8]): 90%; Activity (SW-620 [9]): 7.46%; Activity (SW-620 [10]): 2.34%; Activity (SW-620 [11]): 0.17%; viability at 10 µM (SW-620 [12]): 76%; Activity (SW-620 [13]): 13.72%; Activity (SW-620 [14]): 9.46%; Activity (SW-620 [15]): 0.87% |
| C(CN1CCOCCOCCN(CCCC23CC4CC(CC(C4)C2)C3)CCOCCOCC1)CC12CC3CC(CC(C3)C1)C2 | 1 µM | 1 µM | 2 µM | – | – | 4.77 | 26% | GI50 (HCT-116): 0.4 µM; GI50 (MOLT-4): 1 µM; Activity (SW-620 [3]): Active; Activity (SW-620 [4]): Active; Activity (SW-620 [5]): Active; Activity (SW-620 [6]): Active; Activity (SW-620 [7]): Active; GI50 (Escherichia coli [16]): 1000 µM |
| O=C(CC12CC3CC(CC(C3)C1)C2)N1CCOCCOCCN(C(=O)CC23CC4CC(CC(C4)C2)C3)CCOCCOCC1 | 14 µM | 12 µM | 5 µM | – | – | 4.34 | < 15% | GI50 (HCT-116): 6 µM; GI50 (MOLT-4): 6 µM |
| O=C(CCC12CC3CC(CC(C3)C1)C2)N1CCOCCOCCOCCOCCOCC1 | 72 µM | 13 µM | 17 µM | 30 µM | 28 µM | 2.80 | < 15% | – |
| C1CCC2OCCOCCOC3CCCCC3OCCOCCOC2C1 (stereo not given) [ICOSAHYDRODIBENZO[B,K][1,4,7,10,13,16]HEXAOXACYCLOOCTADECINE] | – | – | – | – | – | 3.78 | < 15% | – |
| CC(C)(C)c1ccc2c(c1)OCCOCCOc1cc(C(C)(C)C)ccc1OCCOCCO2 | – | – | – | – | – | 5.70 | < 15% | – |
| O=C(CC12CC3CC(CC(C3)C1)C2)N1CCOCCOCCOCCOCCOCC1 | > 100 µM | > 100 µM | > 100 µM | > 100 µM | > 100 µM | – | < 15% | – |
| C1COCCOCCOCCOCCOCCN1 | > 100 µM | > 100 µM | > 100 µM | – | – | 2.80 | – | – |
| O=C(N1CCOCCOCCN(C(=O)C23CC4CC(CC(C4)C2)C3)CCOCCOCC1)C12CC3CC(CC(C3)C1)C2 | 12 µM | 21 µM | 9 µM | – | – | 4.12 | < 15% | – |
| c1ccc(CN2CCOCCOCCN(Cc3ccccc3)CCOCCOCC2)cc1 | – | – | – | – | – | 3.42 | < 15% | – |
| C(CN1CCOCCOCCOCCOCCOCC1)CC12CC3CC(CC(C3)C1)C2 | 15 µM | 9 µM | 6 µM | 11 µM | 14 µM | – | – | – |
| O=C(NCC(=O)N1CCOCCOCCN(C(=O)CNC(=O)OCc2ccccc2)CCOCCOCC1)OCc1ccccc1 | – | – | – | – | – | 2.80 | – | – |
| C1COCCOCCNCCOCCOCCN1 | > 100 µM | > 100 µM | > 100 µM | > 100 µM | > 100 µM | 2.80 | – | GI50 (HCT-116): > 100 µM; GI50 (MOLT-4): > 100 µM |
| COC(=O)[C@@H](NC(=O)CN1CCOCCOCCN(CC(=O)N[C@@H](C(=O)OC)c2ccccc2)CCOCCOCC1)c1ccccc1 | – | – | – | – | – | 3.42 | < 15% | – |
| c1ccc2c(c1)OCCOCCOc1ccccc1OCCOCCO2 | – | – | – | – | – | 3.42 | < 15% | – |
| CC(C)(C)c1cc2c(c(C(C)(C)C)c1)OCCOCCOc1c(cc(C(C)(C)C)cc1C(C)(C)C)OCCOCCO2 | – | – | – | – | – | 2.80 | < 15% | – |
| CC(C)(C)C1CCC2OCCOCCOC3CC(C(C)(C)C)CCC3OCCOCCOC2C1 (stereo not given) | – | – | – | – | – | 5.88 | < 15% | – |
| c1ccc(CN2CCOCCOCCOCCOCCOCC2)cc1 | > 100 µM | > 100 µM | > 100 µM | – | – | 2.80 | – | – |
| C1COCCOCC23CC4CC(C2)CC(COCCOCCO1)(C4)O3 | > 100 µM | > 100 µM | > 100 µM | > 100 µM | > 100 µM | 2.80 | – | – |
| O=C(CCC12CC3CC(CC(C3)C1)C2)N1CCOCCOCCN(C(=O)CCC23CC4CC(CC(C4)C2)C3)CCOCCOCC1 | 11 µM | 19 µM | 2 µM | – | – | 3.89 | < 15% | GI50 (HCT-116): 6 µM; GI50 (MOLT-4): 3 µM |
